Laboratory results as given in ChEMBL document CHEMBL3112482, “Nonclassical antifolates, part 5. Benzodiazepine analogs as a new class of DHFR inhibitors: synthesis, antitumor testing and molecular modeling study” (Eur J Med Chem, 2014).
pIC50: −log10 of the molar value.

Tests used:
MDA-MB-435 = experiment: Growth inhibition of human MDA-MB-435 cells at 10 uM after 48 hrs; type: functional; settings: MDA-MB-435, 48 h, read-out: GI
Outline: (§1)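 Single-dose primary screen in the NCI 60 human tumour cell line panel, run at the NCI facility. The panel covers nine subpanels: leukaemia, non-small cell lung, colon, CNS, melanoma, ovarian, renal, prostate and breast. Read-out was percent growth of treated cells, shown as a mean graph and reported as percent growth inhibition.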

M14 = experiment: Growth inhibition of human M14 cells at 10 uM after 48 hrs; type: functional; settings: M14, 48 h, read-out: GI; outline: as §1
SNB-75 = experiment: Growth inhibition of human SNB75 cells at 10 uM after 48 hrs; type: functional; settings: SNB-75, 48 h, read-out: GI
Outline: (§2)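 NCI 60-cell-line disease-oriented human tumor panel, single-dose primary screen at 10 µM. Data given as mean-graph percent growth of treated cells, reported as percent growth inhibition (GI %).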

SNB-19 = experiment: Growth inhibition of human SNB19 cells at 10 uM after 48 hrs; type: functional; settings: SNB-19, 48 h, read-out: GI; outline: as §2
[1] = Growth inhibition of human SF539 cells at 10 uM after 48 hrs; type: functional; settings: SF-539, 48 h, read-out: GI; outline: as §2
SF-268 = experiment: Growth inhibition of human SF268 cells at 10 uM after 48 hrs; type: functional; settings: SF-268, 48 h, read-out: GI; outline: as §2
SW-620 = experiment: Growth inhibition of human SW620 cells at 10 uM after 48 hrs; type: functional; settings: SW-620, 48 h, read-out: GI; outline: as §2
COLO 205 = experiment: Growth inhibition of human COLO205 cells at 10 uM after 48 hrs; type: functional; settings: COLO 205, 48 h, read-out: GI; outline: as §1
NCI-H522 = experiment: Growth inhibition of human NCI-H522 cells at 10 uM after 48 hrs; type: functional; settings: NCI-H522, 48 h, read-out: GI; outline: as §1
NCI-H322M = experiment: Growth inhibition of human NCI-H322M cells at 10 uM after 48 hrs; type: functional; settings: read-out: GI; outline: as §1
NCI-H23 = experiment: Growth inhibition of human NCI-H23 cells at 10 uM after 48 hrs; type: functional; settings: NCI-H23, 48 h, read-out: GI; outline: as §1
[2] = Growth inhibition of human EKVX cells at 10 uM after 48 hrs; type: functional; settings: read-out: GI; outline: as §1
SR = experiment: Growth inhibition of human SR cells at 10 uM after 48 hrs; type: functional; settings: read-out: GI; outline: as §2
K562 = experiment: Growth inhibition of human K562 cells at 10 uM after 48 hrs; type: functional; settings: K562, 48 h, read-out: GI; outline: as §1
MOLT-4 = experiment: Growth inhibition of human MOLT4 cells at 10 uM after 48 hrs; type: functional; settings: MOLT-4, 48 h, read-out: GI; outline: as §1
CCRF-CEM = experiment: Growth inhibition of human CCRF-CEM cells at 10 uM after 48 hrs; type: functional; settings: read-out: GI; outline: as §1
Dihydrofolate reductase = molecular target: T1, Dihydrofolate reductase (Bos taurus, UniProt P00376); experiment: Inhibition of bovine liver DHFR measured for every 1 min of 10 mins
T1 sequence (P00376 whole entry): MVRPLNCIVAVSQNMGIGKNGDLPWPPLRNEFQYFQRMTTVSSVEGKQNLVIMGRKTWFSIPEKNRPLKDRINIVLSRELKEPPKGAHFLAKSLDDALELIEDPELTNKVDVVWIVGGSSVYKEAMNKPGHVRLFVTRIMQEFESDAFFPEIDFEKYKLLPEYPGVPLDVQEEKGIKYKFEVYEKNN

T47D = experiment: Growth inhibition of human T47D cells at 10 uM after 48 hrs; type: functional; settings: read-out: GI; outline: as §2
[3] = Growth inhibition of human Hs 578T cells at 10 uM after 48 hrs; type: functional; settings: read-out: GI; outline: as §1
MCF7 = experiment: Growth inhibition of human MCF7 cells at 10 uM after 48 hrs; type: functional; settings: MCF7, 48 h, read-out: GI; outline: as §1
MDA-MB-231 = experiment: Growth inhibition of human MDA-MB-231 cells at 10 uM after 48 hrs; type: functional; settings: MDA-MB-231, 48 h, read-out: GI; outline: as §1
DU-145 = experiment: Growth inhibition of human DU145 cells at 10 uM after 48 hrs; type: functional; settings: DU-145, 48 h, read-out: GI; outline: as §1
PC-3 = experiment: Growth inhibition of human PC3 cells at 10 uM after 48 hrs; type: functional; settings: PC-3, 48 h, read-out: GI; outline: as §1
TK-10 = experiment: Growth inhibition of human TK10 cells at 10 uM after 48 hrs; type: functional; settings: TK-10, 48 h, read-out: GI; outline: as §2
[4] = Growth inhibition of human UO31 cells at 10 uM after 48 hrs; type: functional; settings: UO-31, 48 h, read-out: GI; outline: as §2
CAKI-1 = experiment: Growth inhibition of human CAKI-1 cells at 10 uM after 48 hrs; type: functional; settings: CAKI-1, 48 h, read-out: GI; outline: as §1
[5] = Growth inhibition of human RXF393 cells at 10 uM after 48 hrs; type: functional; settings: RXF 393, 48 h, read-out: GI; outline: as §1
A498 = experiment: Growth inhibition of human A498 cells at 10 uM after 48 hrs; type: functional; settings: A498, 48 h, read-out: GI; outline: as §1
SK-OV-3 = experiment: Growth inhibition of human SKOV3 cells at 10 uM after 48 hrs; type: functional; settings: SK-OV-3, 48 h, read-out: GI; outline: as §2
[6] = Growth inhibition of human NCI-ADR-RES cells at 10 uM after 48 hrs; type: functional; settings: read-out: GI; outline: as §1
OVCAR-8 = experiment: Growth inhibition of human OVCAR8 cells at 10 uM after 48 hrs; type: functional; settings: OVCAR-8, 48 h, read-out: GI; outline: as §1
[7] = Growth inhibition of human OVCAR5 cells at 10 uM after 48 hrs; type: functional; settings: OVCAR-5, 48 h, read-out: GI; outline: as §1
[8] = Growth inhibition of human OVCAR4 cells at 10 uM after 48 hrs; type: functional; settings: OVCAR-4, 48 h, read-out: GI; outline: as §1
[9] = Growth inhibition of human UACC257 cells at 10 uM after 48 hrs; type: functional; settings: UACC-257, 48 h, read-out: GI; outline: as §2
SK-MEL-28 = experiment: Growth inhibition of human SK-MEL-28 cells at 10 uM after 48 hrs; type: functional; settings: SK-MEL-28, 48 h, read-out: GI; outline: as §2
SK-MEL-2 = experiment: Growth inhibition of human SK-MEL-2 cells at 10 uM after 48 hrs; type: functional; settings: SK-MEL-2, 48 h, read-out: GI; outline: as §2

## Nc1nc2c(c(-c3ccc(Br)cc3)n1)CCC/C2=C\c1ccc(Br)cc1
MDA-MB-435
  inhibition of growth at 10 µM: 63.2%
M14
  inhibition of growth at 10 µM: 38.1%
SNB-75
  inhibition of growth at 10 µM: < 30%
SNB-19
  inhibition of growth at 10 µM: < 30%
[1]
  inhibition of growth at 10 µM: < 30%
SF-268
  inhibition of growth at 10 µM: < 30%
SW-620
  inhibition of growth at 10 µM: < 30%
COLO 205
  inhibition of growth at 10 µM: < 30%
NCI-H522
  inhibition of growth at 10 µM: 51.6%
NCI-H322M
  inhibition of growth at 10 µM: < 30%
NCI-H23
  inhibition of growth at 10 µM: < 30%
[2]
  inhibition of growth at 10 µM: < 30%
SR
  inhibition of growth at 10 µM: 54.1%
K562
  inhibition of growth at 10 µM: < 30%
MOLT-4
  inhibition of growth at 10 µM: < 30%
CCRF-CEM
  inhibition of growth at 10 µM: < 30%
Dihydrofolate reductase
  pIC50: 4.80
T47D
  inhibition of growth at 10 µM: < 30%
[3]
  inhibition of growth at 10 µM: < 30%
MCF7
  inhibition of growth at 10 µM: 61.4%
MDA-MB-231
  inhibition of growth at 10 µM: < 30%
DU-145
  inhibition of growth at 10 µM: < 30%
PC-3
  inhibition of growth at 10 µM: < 30%
TK-10
  inhibition of growth at 10 µM: < 30%
[4]
  inhibition of growth at 10 µM: < 30%
CAKI-1
  inhibition of growth at 10 µM: < 30%
[5]
  inhibition of growth at 10 µM: < 30%
A498
  inhibition of growth at 10 µM: < 30%
SK-OV-3
  inhibition of growth at 10 µM: < 30%
[6]
  inhibition of growth at 10 µM: < 30%
OVCAR-8
  inhibition of growth at 10 µM: < 30%
[7]
  inhibition of growth at 10 µM: < 30%
[8]
  inhibition of growth at 10 µM: < 30%
[9]
  inhibition of growth at 10 µM: < 30%
SK-MEL-28
  inhibition of growth at 10 µM: < 30%
SK-MEL-2
  inhibition of growth at 10 µM: < 30%

## Cc1nc2c(c(-c3ccc(Br)cc3)n1)CCC/C2=C\c1ccc(Br)cc1
MDA-MB-435
  inhibition of growth at 10 µM: < 30%
M14
  inhibition of growth at 10 µM: < 30%
SNB-75
  inhibition of growth at 10 µM: < 30%
SNB-19
  inhibition of growth at 10 µM: < 30%
[1]
  inhibition of growth at 10 µM: < 30%
SF-268
  inhibition of growth at 10 µM: < 30%
SW-620
  inhibition of growth at 10 µM: < 30%
COLO 205
  inhibition of growth at 10 µM: < 30%
NCI-H522
  inhibition of growth at 10 µM: < 30%
NCI-H322M
  inhibition of growth at 10 µM: < 30%
NCI-H23
  inhibition of growth at 10 µM: < 30%
[2]
  inhibition of growth at 10 µM: < 30%
SR
  inhibition of growth at 10 µM: < 30%
K562
  inhibition of growth at 10 µM: < 30%
MOLT-4
  inhibition of growth at 10 µM: < 30%
CCRF-CEM
  inhibition of growth at 10 µM: < 30%
T47D
  inhibition of growth at 10 µM: < 30%
[3]
  inhibition of growth at 10 µM: < 30%
MCF7
  inhibition of growth at 10 µM: 56.7%
MDA-MB-231
  inhibition of growth at 10 µM: < 30%
DU-145
  inhibition of growth at 10 µM: < 30%
PC-3
  inhibition of growth at 10 µM: < 30%
TK-10
  inhibition of growth at 10 µM: < 30%
[4]
  inhibition of growth at 10 µM: < 30%
CAKI-1
  inhibition of growth at 10 µM: < 30%
[5]
  inhibition of growth at 10 µM: < 30%
A498
  inhibition of growth at 10 µM: < 30%
SK-OV-3
  inhibition of growth at 10 µM: < 30%
[6]
  inhibition of growth at 10 µM: < 30%
OVCAR-8
  inhibition of growth at 10 µM: < 30%
[7]
  inhibition of growth at 10 µM: < 30%
[8]
  inhibition of growth at 10 µM: < 30%
[9]
  inhibition of growth at 10 µM: < 30%
SK-MEL-28
  inhibition of growth at 10 µM: < 30%
SK-MEL-2
  inhibition of growth at 10 µM: < 30%

## COc1ccc(/C=C2\CCCC3=C(c4ccc(OC)cc4)Nc4ccccc4N=C32)cc1
MDA-MB-435
  inhibition of growth at 10 µM: 86.2%
M14
  inhibition of growth at 10 µM: < 30%
SNB-75
  inhibition of growth at 10 µM: < 30%
SNB-19
  inhibition of growth at 10 µM: < 30%
[1]
  inhibition of growth at 10 µM: < 30%
SF-268
  inhibition of growth at 10 µM: < 30%
SW-620
  inhibition of growth at 10 µM: < 30%
COLO 205
  inhibition of growth at 10 µM: < 30%
NCI-H522
  inhibition of growth at 10 µM: 93.4%
NCI-H322M
  inhibition of growth at 10 µM: < 30%
NCI-H23
  inhibition of growth at 10 µM: < 30%
[2]
  inhibition of growth at 10 µM: < 30%
SR
  inhibition of growth at 10 µM: 46.1%
K562
  inhibition of growth at 10 µM: 49.1%
MOLT-4
  inhibition of growth at 10 µM: < 30%
CCRF-CEM
  inhibition of growth at 10 µM: < 30%
Dihydrofolate reductase
  pIC50: 6.22
T47D
  inhibition of growth at 10 µM: < 30%
[3]
  inhibition of growth at 10 µM: < 30%
MCF7
  inhibition of growth at 10 µM: 44%
MDA-MB-231
  inhibition of growth at 10 µM: < 30%
DU-145
  inhibition of growth at 10 µM: < 30%
PC-3
  inhibition of growth at 10 µM: < 30%
TK-10
  inhibition of growth at 10 µM: < 30%
[4]
  inhibition of growth at 10 µM: < 30%
CAKI-1
  inhibition of growth at 10 µM: < 30%
[5]
  inhibition of growth at 10 µM: < 30%
A498
  inhibition of growth at 10 µM: < 30%
SK-OV-3
  inhibition of growth at 10 µM: < 30%
[6]
  inhibition of growth at 10 µM: < 30%
OVCAR-8
  inhibition of growth at 10 µM: < 30%
[7]
  inhibition of growth at 10 µM: < 30%
[8]
  inhibition of growth at 10 µM: < 30%
[9]
  inhibition of growth at 10 µM: < 30%
SK-MEL-28
  inhibition of growth at 10 µM: < 30%
SK-MEL-2
  inhibition of growth at 10 µM: < 30%
